The values that follow come from ChEMBL document CHEMBL3352088, “Novel derivatives of usnic acid effectively inhibiting reproduction of influenza A virus” (Bioorg Med Chem, 2014).

Series [1] is described as follows: Cytotoxicity against MDCK cells assessed reduction in cell viability after 48 hrs by MTT assay. In kind it is cell-based, Canis lupus familiaris. The conditions noted are these: dog, read-out: CTD50. The method, boiled down:
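MDCK monolayers were grown in MEM with 5% fetal calf serum and washed with serum-free MEM. Compounds (5 mg/ml DMSO stock) were applied as twofold dilutions, 1000–4 microgram/ml in MEM, for 48 h at 37°C. After PBS washes, MTT (0,5 mg/ml) was added for 60 min at 37°C, 5% CO2. Formazan was dissolved in DMSO and read at 535 nm. CTD50 is the concentration cutting viability 50%.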

Series [2] in a line: Selectivity index, ratio of CTD50 for MDCK cells to ED50 for Influenza A virus (A/California/07/09(H1N1)) pdm09. In kind it is toxicity, cell-based. The conditions noted are these: dog, read-out: Selectivity Index.

Take `CC(=O)c1c(O)c(C)c(O)c2c1OC1=Cc3c(c(C)nn3-c3ccccc3)C(=O)[C@@]12C`: the CC50 at 48 h in series [1] stood at 832 µM. Besides, in series [2], the selectivity ratio stood at 12.
On to `CC(=O)c1c(O)c(C)c(O)c2c1OC1=Cc3c(c(C)nn3-c3ccccc3)C(=O)[C@]12C`, for which, in series [1], the CC50 at 48 h amounted to 565 µM. Also, in series [2], the selectivity ratio worked out at 10.
In the case of `CC(=O)c1c(O)c(C)c(O)c2c1OC1=Cc3c(c(C)nn3-c3ccccc3)[C@@H](O)[C@@]12C`, in series [1], the CC50 at 48 h is 26.3 µM. In series [2], the selectivity ratio stood at 11.
Consider `CC(=O)c1c(O)c(C)c(O)c2c1OC1=CC(=O)/C(=C(/C)NCC(=O)O)C(=O)[C@@]12C`, for which the selectivity ratio in series [2] was determined as 6.
Regarding `CC(=O)c1c(O)c(C)c(O)c2c1OC1=CC(=O)/C(=C(/C)NCC(=O)O)C(=O)[C@]12C`, the CC50 at 48 h in series [1] was found to be 150 µM. The selectivity ratio in series [2] is 14.
The matching figures for `CC(=O)c1c(O)c(C)c(O)c2c1OC1=CC(=O)/C(=C(/C)NCCC(=O)O)C(=O)[C@@]12C`: 147 µM and 20.3.
The like results for `CC(=O)c1c(O)c(C)c(O)c2c1OC1=CC(=O)/C(=C(/C)NCCC(=O)O)C(=O)[C@]12C` were, in that order, 145 µM and 10.
As to `CC(=O)C1=C(O)C=C2O[C@]34O[C@@]3(C(C)=O)C(=O)C(C)=C(O)[C@]4(O)[C@@]2(C)C1=O`, the CC50 at 48 h in series [1] was found to be 234 µM. The selectivity ratio in series [2] was 22.
The matching figures for `CC(=O)c1c(O)c(C)c(O)c2c1OC1=CC(=O)/C(=C(/C)NCCCC(=O)O)C(=O)[C@@]12C`: 130 µM and 3.7.
The like results for `CSCC[C@H](N/C(C)=C1\C(=O)C=C2Oc3c(C(C)=O)c(O)c(C)c(O)c3[C@@]2(C)C1=O)C(=O)O` were, in that order, 21.1 µM and 5.
Regarding `CC(=O)c1c(O)c(C)c(O)c2c1OC1=CC(=O)/C(=C(/C)N[C@@H](CC(C)C)C(=O)O)C(=O)[C@@]12C`, in series [1], the CC50 at 48 h is 13.1 µM. Further, the selectivity ratio in series [2] came out at 2.
In the case of `CC(=O)c1c(O)c(C)c(O)c2c1OC1=CC(=O)/C(=C(/C)N[C@H](CC(=O)O)CC(C)C)C(=O)[C@]12C`, the CC50 at 48 h in series [1] is 32.8 µM. Besides, in series [2], the selectivity ratio worked out at 5.
`CC(=O)c1c(O)c(C)c(O)c2c1OC1=CC(=O)/C(=C(/C)NCCCC(=O)O)C(=O)[C@]12C`: in series [1], the CC50 at 48 h was 83.9 µM. For the same compound, in series [2], the selectivity ratio came out at 3.
The like results for `CC(=O)c1c(O)c(C)c(O)c2c1OC1=Cc3c(c(C)nn3-c3cccc(C(F)(F)F)c3)C(=O)[C@@]12C` were, in that order, 1100 µM and 16.
For `CC(=O)c1c(O)c(C)c(O)c2c1OC1=Cc3c(c(C)nn3-c3ccccc3)[C@H](O)[C@]12C`, the CC50 at 48 h in series [1] was 47.8 µM. Besides, in series [2], the selectivity ratio amounted to 4.
Take `COc1c(C)c(O)c(C(=O)/C=C/c2ccccc2)c2c1[C@]1(C)C(=Cc3c(c(C)nn3-c3ccccc3)[C@H]1O)O2`: the CC50 at 48 h in series [1] is 36.5 µM. Further, in series [2], the selectivity ratio is 1.1.
In the case of `COc1c(C)c(O)c(C(=O)/C=C/c2ccc(Cl)cc2)c2c1[C@]1(C)C(=Cc3c(c(C)nn3-c3ccccc3)[C@H]1O)O2`, in series [1], the CC50 at 48 h is 253 µM. In addition, in series [2], the selectivity ratio worked out at 4.6.
The matching figures for `COc1ccccc1/C=C/C(=O)c1c(O)c(C)c(OC)c2c1OC1=Cc3c(c(C)nn3-c3ccccc3)[C@@H](O)[C@@]12C`: 909 µM and 11.
The like results for `COc1ccc(/C=C/C(=O)c2c(O)c(C)c(OC)c3c2OC2=Cc4c(c(C)nn4-c4ccccc4)[C@@H](O)[C@@]23C)cc1OC` were, in that order, 431 µM and 12.5.
In the case of `COc1cccc(/C=C/C(=O)c2c(O)c(C)c(OC)c3c2OC2=Cc4c(c(C)nn4-c4ccccc4)[C@@H](O)[C@@]23C)c1OC`, the CC50 at 48 h in series [1] came out at 862 µM. For the same compound, in series [2], the selectivity ratio was 17.
In the case of `COc1ccc(/C=C/C(=O)c2c(O)c(C)c(OC)c3c2OC2=Cc4c(c(C)nn4-c4ccccc4)[C@@H](O)[C@@]23C)c(OC)c1OC`, the CC50 at 48 h in series [1] was determined as 279 µM. The selectivity ratio in series [2] came to 8.5.
As to `COc1cc(/C=C/C(=O)c2c(O)c(C)c(OC)c3c2OC2=Cc4c(c(C)nn4-c4ccccc4)[C@@H](O)[C@@]23C)cc(OC)c1OC`, in series [1], the CC50 at 48 h turned out to be 98.4 µM. In addition, the selectivity ratio in series [2] turned out to be 12.
The like results for `COc1ccc(OC)c(/C=C/C(=O)c2c(O)c(C)c(OC)c3c2OC2=Cc4c(c(C)nn4-c4ccccc4)[C@@H](O)[C@@]23C)c1` were, in that order, 517 µM and 20.
The matching figures for `COc1ccc(/C=C/C(=O)c2c(O)c(C)c(OC)c3c2OC2=Cc4c(c(C)nn4-c4ccccc4)[C@@H](O)[C@@]23C)c(OC)c1`: 517 µM and 20.
The matching figures for `COc1c(C)c(O)c(C(=O)/C=C/c2ccc(SC)cc2)c2c1[C@]1(C)C(=Cc3c(c(C)nn3-c3ccccc3)[C@H]1O)O2`: 530 µM and 10.
With `COc1cccc(/C=C/C(=O)c2c(O)c(C)c(OC)c3c2OC2=Cc4c(c(C)nn4-c4ccccc4)C(=O)[C@@]23C)c1OC`, the CC50 at 48 h in series [1] turned out to be 34.6 µM. In addition, in series [2], the selectivity ratio stood at 4.
In the case of `COc1ccc(-c2cc(-c3c(O)c(C)c(OC)c4c3OC3=Cc5c(c(C)nn5-c5ccccc5)[C@@H](O)[C@@]34C)n[nH]2)cc1`, in series [1], the CC50 at 48 h came to 1020 µM. Also, the selectivity ratio in series [2] was 10.
The matching figures for `COc1c(C)c(O)c(C(=O)/C=C/c2ccccc2)c2c1[C@@]1(C)C(=Cc3c(c(C)nn3-c3ccccc3)[C@@H]1O)O2`: 106 µM and 1.7.
Consider `COc1c(C)c(O)c(C(=O)/C=C/c2ccc(Cl)cc2)c2c1[C@@]1(C)C(=Cc3c(c(C)nn3-c3ccccc3)[C@@H]1O)O2`, for which the CC50 at 48 h in series [1] amounted to 116 µM. The selectivity ratio in series [2] turned out to be 1.5.
The like results for `COc1ccccc1/C=C/C(=O)c1c(O)c(C)c(OC)c2c1OC1=Cc3c(c(C)nn3-c3ccccc3)[C@H](O)[C@]12C` were, in that order, 909 µM and 14.
The like results for `COc1cccc(/C=C/C(=O)c2c(O)c(C)c(OC)c3c2OC2=Cc4c(c(C)nn4-c4ccccc4)[C@H](O)[C@]23C)c1OC` were, in that order, 862 µM and 11.3.
The matching figures for `CC(=O)C1=C(O)C=C2Oc3c4c(c(C)c(O)c3[C@]2(C)C1=O)OCC4=O`: 132 µM and 2.
On to `CC(=O)C1=C(O)C=C2Oc3c4c(c(C)c(O)c3[C@@]2(C)C1=O)OCC4=O`, for which the CC50 at 48 h in series [1] amounted to 117 µM. For the same compound, the selectivity ratio in series [2] was 1.8.
The matching figures for `COc1ccccc1/C=C1\Oc2c(C)c(O)c3c(c2C1=O)OC1=CC(O)=C(C(C)=O)C(=O)[C@@]13C`: 32.6 µM and 6.8.
The matching figures for `CC(=O)C1=C(O)C=C2Oc3c4c(c(C)c(O)c3[C@@]2(C)C1=O)O/C(=C\c1ccc(Br)cc1)C4=O`: 39.4 µM and 8.3.
As to `CC(=O)C1=C(O)C=C2Oc3c4c(c(C)c(O)c3[C@@]2(C)C1=O)O/C(=C\c1ccncc1)C4=O`, in series [1], the CC50 at 48 h was determined as 46.4 µM. Further, in series [2], the selectivity ratio turned out to be 6.1.
For `CC(=O)C1=C(O)C=C2Oc3c4c(c(C)c(O)c3[C@@]2(C)C1=O)O/C(=C\c1cccnc1)C4=O`, the CC50 at 48 h in series [1] was found to be 53.4 µM. For the same compound, the selectivity ratio in series [2] stood at 7.7.
As for `CC(=O)C1=C(O)C=C2Oc3c(C(=O)CSc4nc5ccccc5s4)c(O)c(C)c(O)c3[C@@]2(C)C1=O`, in series [1], the CC50 at 48 h is 58.9 µM. Also, the selectivity ratio in series [2] was found to be 2.
As for `CC(=O)C1=C(O)C=C2Oc3c(C(=O)CSc4nc5ccccc5o4)c(O)c(C)c(O)c3[C@@]2(C)C1=O`, the CC50 at 48 h in series [1] was found to be 2 µM. The selectivity ratio in series [2] turned out to be 1.
As to `CC(=O)C1=C(O)C=C2Oc3c(C(=O)CSCc4ccccc4)c(O)c(C)c(O)c3[C@@]2(C)C1=O`, in series [1], the CC50 at 48 h stood at 6.4 µM. Further, the selectivity ratio in series [2] turned out to be 3.
The like results for `CC(=O)C1=C(O)C=C2Oc3c(C(=O)CSCc4ccc(C)cc4)c(O)c(C)c(O)c3[C@@]2(C)C1=O` were, in that order, 2.1 µM and 1.
The matching figures for `CC(=O)C1=C(O)C=C2Oc3c(C(=O)CSCc4ncccc4C(=O)O)c(O)c(C)c(O)c3[C@@]2(C)C1=O`: 177 µM and 3.1.
On to `COc1c(C)c(O)c2c(c1C(=O)CSC1=NCCS1)OC1=CC(O)=C(C(C)=O)C(=O)[C@@]12C`, for which, in series [1], the CC50 at 48 h was 105 µM. Also, the selectivity ratio in series [2] came out at 7.1.
`COc1ccc2[nH]c(SCC(=O)c3c(OC)c(C)c(O)c4c3OC3=CC(O)=C(C(C)=O)C(=O)[C@@]34C)nc2c1`: in series [1], the CC50 at 48 h turned out to be 560 µM. In addition, the selectivity ratio in series [2] is 23.1.
Consider `COc1c(C)c(O)c2c(c1C(=O)CSc1nc3ccccc3o1)OC1=CC(O)=C(C(C)=O)C(=O)[C@]12C`, for which, in series [1], the CC50 at 48 h turned out to be 178 µM. For the same compound, the selectivity ratio in series [2] was 7.5.
Regarding `COc1c(C)c(O)c2c(c1C(=O)CSCCC(=O)O)OC1=CC(O)=C(C(C)=O)C(=O)[C@@]12C`, the CC50 at 48 h in series [1] was 938 µM. Moreover, in series [2], the selectivity ratio worked out at 5.8.
The matching figures for `CC(=O)C1=C(O)C=C2Oc3c(C(C)=O)c(OC(F)(Cl)C(F)F)c(C)c(O)c3[C@@]2(C)C1=O` (some centres undefined): 100 µM and 14.
As to `CC(=O)C1=C(O)C=C2Oc3c(C(C)=O)c(OC(=O)c4ccccc4Br)c(C)c(OC(=O)c4ccccc4Br)c3[C@@]2(C)C1=O`, the CC50 at 48 h in series [1] worked out at 31.1 µM. In series [2], the selectivity ratio came out at 4.
The matching figures for `CC(=O)C1=C(O)C=C2O[C@@]34O[C@]3(C(C)=O)C(=O)C(C)=C(O)[C@@]4(O)[C@]2(C)C1=O`: 152 µM and 5.3.
As for `CC(=O)[C@@]12O[C@@]13OC1=Cc4c(c(C)nn4-c4ccccc4)C(=O)[C@]1(C)[C@@]3(O)C(O)=C(C)C2=O`, the CC50 at 48 h in series [1] is 67 µM. Also, the selectivity ratio in series [2] is 5.
